Calls of active or inactive are those of the source.
Tests used:
Type in all cases: functional, organism-based
Bacillus anthracis = assay: Antibacterial activity against Bacillus anthracis at 1mM by almar blue dye reduction assay
Escherichia coli = assay: Antibacterial activity against Escherichia coli at 1 mM by almar blue dye reduction assay
Outline: (§1)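 Single-point primary screen at 1 mM using Alamar Blue dye reduction as the growth read-out.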

Staphylococcus aureus = assay: Antibacterial activity against Staphylococcus aureus at 1 mM by almar blue dye reduction assay; outline: as §1
Cryptococcus neoformans = assay: Antifungal activity against Cryptococcus neoformans at 1 mM by almar blue dye reduction assay; outline: as §1
Bacillus subtilis = assay: Antibacterial activity against Bacillus subtilis at 1 mM by almar blue dye reduction assay; outline: as §1
Bacillus cereus = assay: Antibacterial activity against Bacillus cereus at 1 mM by almar blue dye reduction assay; outline: as §1
Saccharomyces cerevisiae = assay: Antifungal activity against Saccharomyces cerevisiae at 1 mM by almar blue dye reduction assay; outline: as §1
Pseudomonas aeruginosa = assay: Antibacterial activity against Pseudomonas aeruginosa at 1 mM by almar blue dye reduction assay; outline: as §1
Candida albicans = assay: Antifungal activity against Candida albicans at 1 mM by almar blue dye reduction assay; outline: as §1

Measured: Activity

CCN(CC)C(=O)[C@H](C)[C@H]1CC[C@@H](C[C@@H](C)n2cc(C#CCCCC#N)nn2)O1
inactive: all assays above

C[C@H](C[C@@H]1CC[C@H]([C@@H](C)C(=O)N2CCCC2)O1)n1cc(C#CCOc2ccc(C(F)(F)F)cc2)nn1
inactive: all assays above

CCN(CC)C(=O)[C@H](C)[C@H]1CC[C@@H](C[C@@H](C)n2cc(C#CCN(C)CCc3ccccc3)nn2)O1
inactive: all assays above

COc1cccc(OCC#Cc2cn([C@H](C)C[C@@H]3CC[C@H]([C@@H](C)C(=O)N(C)Cc4ccccc4)O3)nn2)c1OC
inactive: all assays above

COc1cccc(OCC#Cc2cn([C@H](C)C[C@@H]3CC[C@H]([C@@H](C)C(=O)NC(C)C)O3)nn2)c1OC
inactive: all assays above

CCCNC(=O)NCC#Cc1cn([C@H](C)CC2CCC([C@@H](C)C(=O)N3CCN(CC4CCCO4)CC3)O2)nn1 (single isomer, unassigned)
inactive: all assays above

CC(C)NC(=O)[C@H](C)[C@H]1CC[C@@H](C[C@@H](C)n2cc(C#CCOc3cccc(-c4ccccc4)c3)nn2)O1
inactive: all assays above

C[C@H](CC1CCC([C@@H](C)C(=O)N2CCN(CC3CCCO3)CC2)O1)n1cc(C#CCCCC#N)nn1 (single isomer, unassigned)
inactive: all assays above

CCC(=O)OCC#Cc1cn([C@H](C)CC2CCC([C@@H](C)C(=O)N3CCCC3)O2)nn1 (single isomer, unassigned)
inactive: all assays above

C[C@H](C[C@@H]1CC[C@H]([C@@H](C)C(=O)N2CCN(CC3CCCO3)CC2)O1)n1cc(C#CCN2CCOCC2)nn1 (some centres not stated)
inactive: all assays above

CCN(CC)C(=O)[C@H](C)[C@H]1CC[C@@H](C[C@@H](C)n2cc(C#Cc3ccccn3)nn2)O1
inactive: all assays above

C[C@H](C[C@@H]1CC[C@H]([C@@H](C)C(=O)N(C)Cc2ccccc2)O1)n1cc(C#CCOc2ccc(Br)cc2)nn1
inactive: all assays above

COCC#Cc1cn([C@H](C)C[C@@H]2CC[C@H]([C@@H](C)C(=O)N(C)Cc3ccccc3)O2)nn1
inactive: all assays above

C[C@H](C[C@@H]1CC[C@H]([C@@H](C)C(=O)N(C)Cc2ccccc2)O1)n1cc(C#CCN2CCOCC2)nn1
inactive: all assays above

CC(C)NC(=O)[C@H](C)[C@H]1CC[C@@H](C[C@@H](C)n2cc(C#CCOc3ccc(C(F)(F)F)cc3)nn2)O1
inactive: all assays above

CCCCN(CC#Cc1cn([C@H](C)C[C@@H]2CC[C@H]([C@@H](C)C(=O)N3CCCC3)O2)nn1)CCCC
inactive: all assays above

CCCCCC#Cc1cn([C@H](C)C[C@@H]2CC[C@H]([C@@H](C)C(=O)N3CCCC3)O2)nn1
inactive: all assays above

COc1ccc(OCC#Cc2cn([C@H](C)C[C@@H]3CC[C@H]([C@@H](C)C(=O)N(C)Cc4ccccc4)O3)nn2)cc1
inactive: all assays above

CCN(CC)C(=O)[C@H](C)[C@H]1CC[C@@H](C[C@@H](C)n2cc(C#Cc3ccc(C(F)(F)F)cc3)nn2)O1
inactive: all assays above

COc1ccc(C#Cc2cn([C@H](C)C[C@@H]3CC[C@H]([C@@H](C)C(=O)NC(C)C)O3)nn2)cc1
inactive: all assays above

CC(C)CC#Cc1cn([C@H](C)C[C@@H]2CC[C@H]([C@@H](C)C(=O)N(C)Cc3ccccc3)O2)nn1
inactive: all assays above

CC(C)CC#Cc1cn([C@H](C)C[C@@H]2CC[C@H]([C@@H](C)C(=O)NC(C)C)O2)nn1
inactive: all assays above

C[C@H](C[C@H]1CC[C@H]([C@@H](C)C(=O)N2CCCC2)O1)n1cc(C#CCN(C)C)nn1
inactive: all assays above

From ChEMBL document CHEMBL1155099, “Natural products in parallel synthesis: triazole libraries of nonactic acid” (2008)
